The list is not random: actives were taken first. Their share in the collection is about 3.1%.
OX1R antag-1 – blocks the human orexin 1 receptor; OX1R-expressing cells, FRET antagonist read-out; inhibition, % at 6.6 µM; 1.8% of 330,000 active; AID 485270; in the data active = inhibition mostly above about 38%, no sharp cut-off; inactive = mostly below about 40%;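 note: 0% = agonist challenge alone and 100% = reference antagonist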
CHO parental Ca – counter-screen: ATP calcium response change in parental CHO cells | parental CHO-K1, ATP-induced calcium, Fluo-8 fluorescence | inhibition, % at 5.6 µM | 0.63% of 330,000 active | AID 463079;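 active = inhibition above that plate's mean sample inhibition plus 3 SD, cut at about 26% in these data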;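 note: 0% = ATP-challenged DMSO wells and 100% = DMSO wells without ATP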
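Measured by: calcium-sensitive Fluo-8 fluorescence / Test system: CHO parental line / Controls: ATP-challenged DMSO wells low, unchallenged DMSO wells high / Measure: % inhibition / Compound: single nominal dose of 5.6 µM per compound / Replicates: single well per compound, no replicates / Reagent: ATP as calcium-mobilizing challenge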
GalR3 antagonist – human GalR3 antagonism; O60755; HEK293 GalR3-CNG cAMP membrane potential fluorescence; galR3 body fused to GalR1 C-terminus; inhibition, % at 3 µM; 0.44% of 360,000 active; AID 651719;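 active = inhibition above the screen-wide average plus 3 SD, cut at about 13% in these data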;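 note: forskolin and galanin both at EC90 stimulate the cells; cAMP rise reported by CNG channel membrane potential dye signal; 0% = forskolin plus galanin with DMSO and 100% = forskolin alone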
Target sequence (O60755 1-299 limits assumed): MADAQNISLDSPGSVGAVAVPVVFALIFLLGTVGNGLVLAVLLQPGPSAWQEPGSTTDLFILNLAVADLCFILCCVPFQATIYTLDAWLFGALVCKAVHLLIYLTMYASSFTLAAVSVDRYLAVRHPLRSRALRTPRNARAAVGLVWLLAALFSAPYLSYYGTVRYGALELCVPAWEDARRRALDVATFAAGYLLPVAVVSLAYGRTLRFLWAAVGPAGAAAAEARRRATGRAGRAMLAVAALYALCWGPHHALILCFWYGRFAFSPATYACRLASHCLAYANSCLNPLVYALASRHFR
GPR7 antag – human neuropeptides B/W receptor 1 antagonism. inhibition, % at 4.4 µM. AID 1861. P48145. 1.1% of 290,000 active. GPR7-expressing cells, fluorescence antagonist assay; in the data active = inhibition above about 16%, passing the limit was not always enough;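 note: cells stimulated with the agonist NPW; 0% = agonist with vehicle and 100% = vehicle without agonist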
OX1R antag-2 – human HCRTR1 antagonism; AID 434989; inhibition, % at 5 µM; 0.43% of 330,000 active; CHO/OX1R cells, Fluo-8 calcium fluorescence, orexin A;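 active = inhibition above its plate's threshold, mean inhibition of all tested compounds on the plate plus 3 SD, cut at about 37% in these data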;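 note: 0% = orexin A challenge wells and 100% = SB-334867-A antagonist wells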
An asterisk follows results filed as active; / = not tested or not shown.

SMILES	OX1R antag-1	CHO parental Ca	GalR3 antagonist	GPR7 antag	OX1R antag-2
N#Cc1ccccc1S(=O)(=O)N1CCN(C(=O)c2cn(-c3ccccc3)nc2-c2cccnc2)CC1	2	-15	5	/	-19
Cc1ccccc1C(=O)Nc1c(C(=O)N(CCN(C)C)Cc2ccco2)oc2ccccc12	7	-27	-3	6	-24
Cc1cc(N2CCCC2)ccc1/C=C1\NC(=S)N(C)C1=O	31	41*	-2	-11	48*
CCN(CC)CCn1c(=N)n(CC(O)COc2cccc(C)c2)c2ccccc21 (stereo not given)	11	-19	-12	14	-14
COc1ccc([C@H]2CC(=O)C=C(c3cc(OC)ccc3OC)C2)cc1	6	-21	-7	/	-9
Oc1ccc(Oc2ccc3c(C(F)(F)F)cc(C(F)(F)F)nc3n2)cc1	-1	49*	-7	10	13
Cc1ccc(S(=O)(=O)CCc2nnc(N)s2)cc1C	18	38*	1	-10	1
C=C(C)COc1ccc(-c2[nH]ncc2-c2ccc(OC)cc2)c(O)c1	18	42*	-6	1	-6
C=CCc1ccc(OCCOc2ccc(/C=N/n3cnnc3)cc2OCC)c(OC)c1	25	67*	-1	-7	1
N#CC(C#N)=NNc1ccc(S(=O)(=O)N2CCCCC2)cc1	57*	-15	-3	-8	1
O=C(Nc1ccc(NS(=O)(=O)c2ccccc2)c(Cl)c1)c1ccccc1	/	/	-7	/	/
CC1Cc2ccccc2N1Cc1cc(=O)n2ccsc2n1 (stereo not given)	37	-8	0	3	-27
Cc1ccc(S(=O)(=O)N2CCCC2C(=O)Nc2nc3ccccc3s2)cc1 (stereo not given)	74*	-23	/	-14	1
CCCCn1c(N)c(N(CCC(C)C)C(=O)COC(=O)c2ccc([N+](=O)[O-])s2)c(=O)[nH]c1=O	35*	-12	-3	/	-12
CC[n+]1c(/C=C2\Sc3ccccc3N2C)ccc2cccc(C)c21	/	/	9	1	/
O=C1N=C(N2C=CC(=C3C=CNC=C3)C=C2)/C(=C/N=NC(=O)c2ccccc2)S1	80*	1	-10	-5	-12
Cc1ccc(-n2c(C)c(C)c3c(NCCO)ncnc32)cc1	-9	-19	-6	-1	-10
CC(Cc1ccc(O)c(O)c1)C(C)Cc1ccc(O)c(O)c1 (stereo not given)	4	34*	/	/	32
CCCCN(C(=O)c1cc(=O)[nH]c2ccccc12)c1c(N)n(CCC)c(=O)[nH]c1=O	80*	-8	/	-12	-19
c1ccc(CN2CCC(Nc3nc(-c4cccs4)nc4ccccc34)CC2)cc1	7	-16	-10	20*	-3
CCn1c(CC(=O)Nc2ccccc2)nnc1SCC(=O)Nc1nnc(C)s1	12	-11	-8	-6	-11
CC(=O)c1c(C)[nH]c(C(=O)OC(C)C(=O)NC2CCCCC2)c1C (stereo not given)	/	/	-6	/	/
Cc1ccn(CC(=O)N2CCCC(C(=O)c3cccc4ccccc34)C2)n1 (stereo not given)	13	5	4	0	-11
CN(C)C(=O)Nc1ccccc1	6	-6	-2	-10	-1
Cc1cc2c(SCC(=O)Nc3ccccc3O)ncnc2s1	/	/	-5	/	/
SMILES	OX1R antag-1	CHO parental Ca	GalR3 antagonist	GPR7 antag	OX1R antag-2
CC(=O)c1ccc2c3c(cccc13)C(=O)N(c1c(C)nn(C)c1C)C2=O	67*	-12	0	-10	-15
N#Cc1ccc(S(=O)(=O)NCC(=O)OCC(=O)N2CCCC2=O)cc1	18	5	-1	/	-6
CC(C)(C)OC(=O)N1CCN(C(=O)c2[nH]cnc2C(=O)Nc2nccs2)CC1	6	-12	-3	/	-6
CC1CC(=O)Nc2ccccc2N1C(=O)CN1CCN(C=O)CC1 (stereo not given)	5	-2	-2	-7	2
COC(=O)c1sc(NC(=O)COc2cccc(C)c2)nc1C	69*	-6	-6	13	-13
Cc1ccc(C(=O)N2CCN(C3c4cccc5cccc(c45)C3NS(=O)(=O)c3ccccc3)CC2)cc1 (stereo not given)	9	-28	-4	3	-28
COc1ccc(CCNC(=O)COc2ncnc3cc([N+](=O)[O-])ccc23)cc1	53*	-4	-3	-2	-25
COc1cccc2sc3cc(C#Cc4ccccn4)ccc3c(=O)c12	63*	-29	-6	/	25
CCOc1ccc(S(=O)(=O)N(C(=O)c2ccco2)c2cc3sc(=O)oc3c3ccccc23)cc1	6	82*	7	-5	69*
Cc1cccc(-c2noc(CN(C(=O)CCc3ccccc3)C(C)C)n2)c1	13	42*	-6	-2	-21
C=CCn1c(C(C)NC(=O)CCC)nc2ccccc21 (stereo not given)	10	4	-5	20*	-1
Cc1cc(OCC(=O)NNC(=S)NC(=O)c2ccc(Br)o2)ccc1Cl	/	/	2	-4	/
CCn1c(SCc2nc(-c3ccccc3)no2)nc2ccccc21	54*	-10	0	-12	1
CN(C)S(=O)(=O)c1cccc2nsnc12	35*	-5	-5	0	-8
Oc1ccc(O)c(Cc2nc3ccccc3s2)c1	11	18	-1	33*	-1
O=C(/C=C/c1cc(Br)ccc1O)c1ccco1	7	-18	28*	13	9
c1ccc(CCCNc2ncnc3nc[nH]c23)cc1	21	3	4	-6	-1
CCc1nc(N2CCN(C(=O)c3ccco3)CC2)c2oc3ccccc3c2n1	51*	-25	-6	7	-10
Cc1cccc2c(N=NC(=O)c3ccc(NS(=O)(=O)c4cccs4)cc3)c(O)[nH]c12	40*	-4	5	/	14
CSC(=NC#N)N1CCN(c2ccccn2)CC1	21	-10	-6	-13	-21
COCc1cc(C)nc(SCC(=O)Nc2cccc3cccnc23)c1C#N	52*	-8	0	-3	-2
Cc1cc(C(=O)N[C@@H](c2ccccc2)[C@]2(C)C[C@H]2[C@@H](C)C(=O)Nc2ccc3ccccc3c2)no1	13	-27	-6	2	-26
CCN(CC(=O)NCc1ccc(F)cc1)C(=O)CN1CCN(c2ccccc2OC)CC1	7	-7	-9	-6	-11
CCOC(=O)c1nc(NCc2cccc(OC)c2)c2ccccc2n1	0	-3	-2	-3	-14
CCCCn1nc(NC(=O)CC)c2cc3cc(OC)ccc3nc21	0	-11	-9	-17	-17
N=c1oc2cc(O)ccc2cc1C(=O)Nc1ccccn1	84*	3	/	-4	5
Cc1cccc(S(=O)(=O)NCCc2ccccc2)c1	11	-1	-6	0	-6
O=C(NCCCN1CCCC1=O)C(=O)Nc1cccc(F)c1	17	-11	4	/	-17

Compound activity (PubChem BioAssay)
